Autophagy mod = modulators of autophagy; hit rate 0.98% among 190,000; calls only at 10 µM (by protocol); MEF GFP-LC3 puncta imaging; test concentration mostly 10 µM;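 active means percentage of spot-positive cells more than 3 SD above its plate mean, without a fluorescence outlier flag or 80% toxicity; inconclusive means no clear call, values can overlap the other calls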;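 further: spot-positive cell cutoff set from DMSO-treated cells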
INS promoter inh = TRM-6 insulin promoter activity inhibition. TRM-6 cells (human fetal islet line), insulin promoter-eGFP reporter, imaging; reporter expression induced with tamoxifen. inhibition, % at 2 µM. hit rate 0.9% among 130,000. AID 1273;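 active means inhibition above the mean plus 3 SD, with well images judged a real hit on visual review, cut at about 60% in these data, passing the limit was not always enough; inconclusive means inhibition over the cutoff but images rejected on review; inactive means inhibition not above the cutoff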
Ins promoter up = MIN6 insulin promoter up-regulation. MIN6 insulin promoter-GFP reporter, high-content imaging; hits give high values. z-score at 5 µM. hit rate 0.3% among 190,000;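 active means z-score above 3 at 5 µM with at least 500 cells counted in the well; inconclusive means wells under 500 cells, flagged as cytotoxic or low count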
Dynein transport = blocks dynein driven cargo transport along microtubules. AID 1381. z-score, hits read low. hit rate 0.47% among 220,000. 3617.4 mouse cells, GR-EGFP nuclear translocation imaging; test concentration mostly 20 µM; stimulated with dexamethasone, 1 µM; hits give low values;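 active means plate z-score of nuclear minus cytoplasmic receptor signal below a set negative limit, without overly bright fluorescence or cell loss, cut at about -3.5 in these data, passing the limit was not always enough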;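 further: z-score of nuclear minus cytoplasmic ring GR-EGFP intensity difference per well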
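Buffer or medium – tet-free medium with charcoal-stripped serum · Signal – automated 10x imaging of fixed Hoechst-stained cells · Also added – dexamethasone agonist, 1.0 µM final, for 30 min · Incubation – induction 48 h, compound 1 h, agonist 30 min · Read-out – GR-EGFP nuclear translocation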
Dynein confirm = dynein cargo transport inhibition, confirmation | calls only at 20 µM | 3617.4 GR-EGFP nuclear translocation imaging, dexamethasone-induced | hit rate 69% among 1,000 | AID 463116 | shares compounds with Dynein transport;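 active means inhibition of receptor movement into the nucleus at or above a set limit in both runs, with normal cell brightness and cell count; inconclusive means limit reached in only one run, brightness and count normal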;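 further: dexamethasone at 1 µM final in well for 30 min; nuclear minus cytoplasmic GR-EGFP mean intensity difference in channel 2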
* hit, by the source's call; i = inactive; ? = inconclusive; . = not tested or not shown; + = active, no number; ! = a repeat was not active. Rows were chosen to be rich in hits. Some 2% of all compounds tested hit in one or more screens of this group.

SMILES	Autophagy mod	INS promoter inh	Ins promoter up	Dynein transport	others
N#CC1=C(N)C(C#N)(C#N)C(c2ccncc2)C2CN(C(=O)OCc3ccccc3)CC=C12 (stereo not drawn)	i	5	.	-4	Dynein confirm=i
CCCSc1cc(NCCOC(=O)CCC)c([N+](=O)[O-])c2nonc12	i	7	-0.44	-4.9*	Dynein confirm=+
CCC(=O)N(CCC1(c2ccccc2OC)CCOC(C(C)C)C1)Cc1ccco1 (stereo not drawn)	.	.	.	-0.21
O=C(/C=C/Sc1ccccc1)c1ccccc1	i	-32	0.05	-3.6*	Dynein confirm=+
Cn1cc([N+](=O)[O-])c(C(=O)Nc2nc(-c3ccc(Cl)cc3)cs2)n1	i	25	0.41	-3.9*	Dynein confirm=+
O=C(Cn1ncc(Cl)c(Cl)c1=O)N1CCN(S(=O)(=O)c2ccc3ccccc3c2)CC1	+	.	-4.4	-4*	Dynein confirm=+
COc1ccc(NC(=O)/C(Cl)=C(/Cl)S(=O)(=O)Cc2ccc(C)cc2)cn1	i	-223	-2.3	-5*	Dynein confirm=i
O=C(c1ccc(S(=O)(=O)Cc2cc(F)ccc2F)c([N+](=O)[O-])c1)N1CCCC1	i	0	0.6	-4.6*	Dynein confirm=+
CSCCC(NS(=O)(=O)c1ccc(Cl)cc1)C(=O)OCC(=O)NC1CC1 (stereo not drawn)	i	3	-1.2	0.062
CC1=NNC(=O)/C1=C\c1cn(-c2ccccc2)nc1-c1ccccc1	i	.	1.2	-3.9*	Dynein confirm=i
Cc1ccnc(N/C=C(\C#N)c2nc(-c3cccc(Br)c3)cs2)c1	+	-12	.	-12	Dynein confirm=+
Cc1sc2ncnc(SCC(=O)N3c4ccccc4Sc4ccc(Cl)cc43)c2c1C	i	38	-0.86	-0.29
Cc1ccc(Cl)cc1NC(=S)N/N=C/c1cccc2ccccc12	.	.	-0.36	0.76
COc1cccc(CN2CCN(Cc3ccc4c(NC(C)=O)cccc4n3)CC2CCO)c1 (stereo not drawn)	i	.	.	-0.52
COc1ccccc1C(=O)NCC1(c2ccccc2)CCCC1	i	.	-0.72	-1.2
O=[N+]([O-])c1cccc(-c2ncc3ccccn23)c1	i	45	-1.2	1.1
CC(=O)N(C)c1nc(N)n(-c2ccccc2)n1	i	.	0.75	-0.28
CC(C)N1CN(c2ccccc2)C(=S)N(c2ccccc2)C1	.	.	0.01	0.41
O=c1cc(C(Cl)(Cl)Cl)oc2c1ccc1ccccc12	+	58	-3.8	-4*	Dynein confirm=+
C/C(=C\c1ccco1)CN1CCN(Cc2ccc(C)o2)C(CCO)C1 (stereo not drawn)	i	.	-0.26	-0.052
CCN(CC)c1ccc2cc(-c3nc(-c4ccc(OC)cc4)cs3)c(=O)oc2c1	.	-223	.	-5.1*	Dynein confirm=+
CC(C)N1CCc2c(sc(NC(=O)c3cc4cc([N+](=O)[O-])ccc4s3)c2C(N)=O)C1	i	-368	.	-0.079
Cc1cc2sc3nc(=O)n(-c4ccccc4)c(=O)n3c2cc1C	.	.	-0.15	-0.24
Cc1cccc(NC(=O)Nc2ccc(C#N)cc2)n1	i	20	3.4*	-0.38
CC(C)N1C/C(=C/c2cccnc2)C(=O)/C(=C/c2cccnc2)C1	i	-58	-0.12	-4.2*	Dynein confirm=+
SMILES	Autophagy mod	INS promoter inh	Ins promoter up	Dynein transport	others
O=C(OCc1nnc(-c2ccc(Cl)cc2)o1)c1ccc(O)cc1	i	-61	.	-0.43
CSc1nc(-c2ccccc2)nn1S(=O)(=O)c1ccccc1	i	31	.	0.38
O=[N+]([O-])c1c(NCCCO)cc(Sc2nc3ccccc3s2)c2nonc12	i	25	.	-4.1*	Dynein confirm=+
CCN(CC)c1ccc2cc(-c3nc4ccccc4[nH]3)c(=O)oc2c1	+	.	.	-5.2*	Dynein confirm=+
CCCn1nnc(NC(=O)c2cccc(Cl)c2)n1	i	32	-0.33	-0.35
Cc1nc(-n2[nH]c3c(c2=O)CCCC3)[nH]c(=O)c1Cc1ccccc1	+	4	.	0.33
Cc1cccc(NC(=O)c2ccc(NCCc3ccccc3)c([N+](=O)[O-])c2)c1	+	-7	-0.12	-1.5
CC1CCc2c(cnc3ncnn23)C1 (stereo not drawn)	.	.	-0.04	0.81
CCOc1ccc(-c2cc(CCCC(=O)NCCc3ccccc3)no2)cc1	i	75*	.	-0.84
CCCN(C(=O)CCl)C1=CCCCC1	i	.	.	-0.26
CC(=O)O[C@@H]1C[C@H]2C(C)(C)C(=O)C=C[C@]2(C)[C@H]2CC[C@@]3(C)[C@H](c4ccoc4)OC(=O)[C@H]4O[C@]43[C@@]21C	i	25	.	-3.9*	Dynein confirm=+
CCOC(=O)CSc1nc2cc(C)ccc2cc1C#N	i	?	0	-0.6
COc1ccc(NC(=O)Cc2ccc(Cl)c(Cl)c2)cn1	i	17	-1.1	-0.58
COc1cccc(Nc2ncccc2C(=O)NCc2ccccc2)c1	i	-134	0.58	-9.6	Dynein confirm=i
CC(C(=O)NC1CCCC1)N(Cc1ccc2c(c1)OCO2)C(=O)c1snc(C(N)=O)c1N (stereo not drawn)	+	.	-0.04	-0.15
Cc1cc(C)cc(OC(=O)CS(=O)c2ccc(C(F)(F)F)cc2[N+](=O)[O-])c1 (stereo not drawn)	i	-446	-0.52	-3.7*	Dynein confirm=+
COCCN(CC(=O)NC1CCCCC1)C(=O)/C=C/C(=O)c1ccc(OC)cc1O	i	.	1.3	-3.7*	Dynein confirm=+
O=C(COC(=O)c1ccccc1)NCc1cccs1	i	46	0.41	-0.7
CN(C)c1nnnn1-c1cccc(Oc2ncc(C(F)(F)F)cc2Cl)c1	i	-36	-1.6	1.8
Cc1cc(=O)oc2cc(OCC(=O)OCC(=O)Nc3ccccc3F)ccc12	i	0	0.77	0.24
COc1ccc(COc2cc(-c3cccc(OC)c3)nc3ccc(NC(=O)c4ccc(OC)cc4)cc23)cc1	i	-40	-1.6	-0.22
CC(C)(C)C(=O)Cn1ncc(Br)c(Br)c1=O	i	.	?	-4.4*	Dynein confirm=+
O=C1/C(=C/c2ccc(N3CCCC3)cc2)NC(=S)N1C1CC1	+	-186	.	-5	Dynein confirm=+
COc1ccc2c(c1)c1ccc3c(c1n2C)C(=O)C=CC3=O	.	.	-0.2	-5.8*	Dynein confirm=+
CN(CC(=O)N1CCCC1)S(=O)(=O)c1ccc2ccccc2c1	i	0	0.35	1.4
Cc1ccc(/C=C/C(=O)NCC2COc3ccccc3O2)o1 (stereo not drawn)	i	.	0.53	-6.6*	Dynein confirm=+
O=S(=O)(Nc1cc(Sc2ncn[nH]2)c(O)c2ccccc12)c1ccccc1	i	-233	?	-3.3
Cn1cc(Br)c(NC(=O)/C=C/C(=O)O)n1	.	.	-0.04	-6.2*	Dynein confirm=+
O=[N+]([O-])c1ccc(Sc2ncccn2)c([N+](=O)[O-])c1	.	.	0.52	-4.8*	Dynein confirm=i
CC(/C=N/NC(=O)c1ccncc1)=C\c1ccc(C(C)C)cc1	i	23	3.2*	0.43

Source: PubChem BioAssay (several laboratories)
